Broadly, the IC50 is the concentration that inhibits the measured activity by half.

This note sets out measurements from ChEMBL document CHEMBL4014342, “Subtly Modulating Glycogen Synthase Kinase 3 β: Allosteric Inhibitor Development and Their Potential for the Treatment of Chronic Diseases” (J Med Chem, 2017).

The target of data set [1] is T1, Glycogen synthase kinase-3 beta (Homo sapiens, UniProt P49841). Description: Allosteric inhibition of human recombinant full length N-terminal GST-tagged GSK3beta expressed in fall armyworm Sf9 cells after 30 min in presence of ATP by kinase glo luminescent assay. The gist of the method:
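Human recombinant GSK-3β (20 ng) with prephosphorylated peptide substrate, 50 μM in the 20 μL substrate mix, and ATP, 2 μM in that mix. Buffer: 50 mM HEPES pH 7.5, 1 mM EDTA, 1 mM EGTA, 15 mM Mg acetate; DMSO ≤1%. Incubated 30 min at 30 °C, then Kinase-Glo added and luminescence read after 10 min.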
Target sequence in this assay (P49841 whole entry): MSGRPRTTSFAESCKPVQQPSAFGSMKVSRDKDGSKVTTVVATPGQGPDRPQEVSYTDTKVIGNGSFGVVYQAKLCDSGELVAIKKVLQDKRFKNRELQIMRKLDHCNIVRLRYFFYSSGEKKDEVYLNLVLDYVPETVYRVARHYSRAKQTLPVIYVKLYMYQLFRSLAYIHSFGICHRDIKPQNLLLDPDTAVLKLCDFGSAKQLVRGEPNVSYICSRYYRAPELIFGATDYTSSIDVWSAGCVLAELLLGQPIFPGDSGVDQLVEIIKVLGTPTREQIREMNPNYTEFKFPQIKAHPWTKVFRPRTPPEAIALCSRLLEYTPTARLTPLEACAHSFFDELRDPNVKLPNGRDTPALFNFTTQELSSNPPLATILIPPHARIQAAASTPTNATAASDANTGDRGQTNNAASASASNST

Data set [2] addresses T1, Glycogen synthase kinase-3 beta. Description: Allosteric inhibition of GSK3beta in human LN18 cells assessed as decrease in beta-catenin translocation from cytoplasm to nucleus at 10 uM after 72 hrs by DAPI-satining based confocal microscopic analysis. In kind it is cell-based. The gist of the method:
(§1)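 LN18 glioblastoma cells (DMEM, 10% FBS, 2 mM glutamine) and SH-SY5Y neuroblastoma cells (DMEM, 10% FBS, 10 mM glutamine; 37 °C, 5% CO2) were grown on glass coverslips and exposed to compound at 10 μM for 72 h, with vehicle controls. Cells were fixed in 4% paraformaldehyde and permeabilized with Triton X-100. β-Catenin was stained with mouse anti-β-catenin and an Alexa-488 secondary, nuclei with DAPI, and localization imaged by confocal microscopy.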
Target sequence in this assay (P49841 whole entry, looked up): as the sequence (P49841 whole entry) above

Data set [3] has the same target. Description: Allosteric inhibition of GSK3beta in human […] cells assessed as decrease in beta-catenin translocation from cytoplasm to nucleus at 10 uM after 72 hrs by DAPI-satining based confocal microscopic analysis. In kind it is cell-based. The gist of the method:
as §1
Target sequence in this assay (P49841 whole entry, looked up): as the sequence (P49841 whole entry) above

A short description of data set [4]: Cytotoxicity against motor neurons obtained from SMA patient derived iPSC assessed as cell death at >1.25 uM after 7 days. In kind it is cell-based. Particulars: human, motor neuron, 168 h. In outline:
(§2)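 SMA type I/II patient iPSCs were differentiated into motor neurons over 15 days: LDN/SB431542, retinoic acid, BDNF, smoothened agonist, then DAPT/Ara-C. Cells were dissociated onto astrocyte-coated wells in Neurobasal with B27/N2 and BDNF, GDNF and CNTF, and treated 7 days with DMSO or increasing compound concentrations. After fixation, cells were immunostained for Islet1/MAP2 with Hoechst nuclear stain and imaged automatically. Survival is expressed as Islet1+ MN counts relative to DMSO wells, for each line.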

A further data set has as its system Motor neuron. Description: Increase in survival of motor neurons obtained from SMA patient derived iPSC after 7 days by Hoechst 33342-staining based fluorescence assay. It counts as functional, cell-based. Conditions: Homo sapiens. In outline: as §2
In data set [5] the target is T1, Glycogen synthase kinase-3 beta. Description: Non-competitive allosteric inhibition of human recombinant full length N-terminal GST-tagged GSK3beta expressed in fall armyworm Sf9 cells at 2.5 to 5 uM using GS2 as substrate measured at constant substrate levels and varying ATP levels after 30 mins by ADP-Glo kinase Assay. In outline:
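Human recombinant GSK-3β kinetics with ATP varied from 1 to 50 μM, inhibitor at 2.5 or 5 μM, and GS-2 held constant, stated as 25 μM in the methods and 12.5 μM in the legend. Read by ADP-Glo and analyzed by double-reciprocal plots. Each point is the mean of two experiments, each run in duplicate.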
Target sequence in this assay (P49841 whole entry, looked up): as the sequence (P49841 whole entry) above

The target is the same in data set [6]. Kind of data set: Non-competitive allosteric inhibition of human recombinant full length N-terminal GST-tagged GSK3beta expressed in fall armyworm Sf9 cells at 2 to 5 uM using GS2 as substrate measured at varying substrate levels and constant ATP levels after 30 mins by Double-reciprocal plot analysis. In outline: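 Human recombinant GSK-3β kinetics with GS-2 substrate varied from 12.5 to 100 μM, ATP held at 1 μM, and inhibitor at 2 or 5 μM. Analyzed by Lineweaver–Burk double-reciprocal plots. Each point is the mean of two experiments, each run in duplicate.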
Target sequence in this assay (P49841 whole entry, looked up): as the sequence (P49841 whole entry) above

The subject of data set [7] is Myoblast. Kind of data set: Induction of myoblast differentiation in CDM1 patient-derived human primary myoblasts after 4 days by bright field microscopic method. In kind it is functional, cell-based.
Data set [8] concerns Myoblast. Kind of data set: Induction of myoblast differentiation in CDM1 patient-derived human primary myoblasts assessed as increase in desmin expression after 4 days by Western blot analysis. It counts as functional, cell-based. The gist of the method:
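CDM1 patient primary myoblasts, about 1,000 repeats and fewer than 15–20 passages, with control myoblasts. Grown in F10-based medium, then switched to fusion medium (DMEM, horse serum, insulin) changed daily. Compound in DMSO was added at different doses with fresh fusion medium each day. After 4 days, myotube RIPA extracts were probed by Western blot for desmin, with actin as control.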
For orientation: A western blot detects proteins with antibodies after separation by electrophoresis.

The source made the active and inactive calls. No cut-off for these calls is given here. Some results are limits rather than exact numbers.

Consider `CCn1c(=O)c(C(=O)NNC(=O)CCc2c[nH]c3ccccc23)c(O)c2ccccc21`, for which the IC50 in data set [1] was greater than 20 µM.
Consider `CCCCCCCC(=O)NNC(=O)c1c(O)c2cc(F)ccc2[nH]c1=O`, for which the IC50 in [1] was greater than 20 µM.
`CCCCCCNC(=O)c1c(O)c2ccccc2n(C)c1=O`: the IC50 in data set [1] is greater than 20 µM.
As for `Cn1c(=O)c(C(=O)NNC(=O)Cc2ccccc2)c(O)c2ccccc21`, the IC50 in data set [1] was greater than 20 µM.
The same measure, in the same setting: under `CCn1c(=O)c(C(=O)NNC(=O)CCc2ccc(O)cc2)c(O)c2ccccc21` stands greater than 20 µM.
Turning to `CCCCCCCCCCCC(=O)NNC(=O)c1c(O)c2ccccc2n(CC)c1=O`, the inhibition result in data set [2] and in data set [3] was “Active” in each case. Also, the Activity entry in data set [4] was “Non-Toxic”; in the data set on Motor neuron, “Dose-dependent effect”.
Regarding `O=C1Cc2c([nH]c3ccc([N+](=O)[O-])cc23)-c2ccccc2N1` [ALSTERPAULLONE], the inhibition entry in data set [2] and in data set [3] was “inactive” in each case. Besides, the Activity result in data set [4] is “Toxic”.
In the case of `CCCCCCCCCCCC(=O)NNC(=O)c1c(O)c2ccccc2n(CC=C(C)C)c1=O`, in [1], the IC50 was found to be 7.78 µM.
On to `CCCCCCCCCCCC(=O)NNC(=O)c1c(O)c2ccccc2n(CC(C)C)c1=O`, for which the IC50 in [1] is greater than 20 µM.
Consider `Cn1cc(C2=C(c3ccc(Cl)cc3Cl)C(=O)NC2=O)c2ccccc21`, for which the inhibition entry in [2] and in data set [3] was “inactive” in each case.
With `CCCCCCCC(=O)NNC(=O)c1c(O)c2ccccc2n(CC=C(C)C)c1=O`, in data set [1], the IC50 came to 7.11 µM.
`CCCCCCCCCCCC(=O)NNC(=O)c1c(O)c2cc(Br)ccc2n(CC)c1=O`: the inhibition entry in data set [5], in [6], in data set [2] and in data set [3] was “Active” each time. In addition, the figures for the Activity entry (with Myoblast [7]; in data set [4]; in the data set with Motor neuron) were “Dose-dependent effect”, “Non-Toxic” and “Dose-dependent effect”, respectively. In addition, the outcome in the data set on Myoblast [8] was Active.
Take `Cn1c(=O)c(C(=O)NCC(=O)NCC(=O)OCc2ccccc2)c(O)c2ccccc21`: the half-inhibitory concentration (IC50) in data set [1] was greater than 20 µM.
Turning to `Cn1c(=O)c(C(=O)NNCCC#N)c(O)c2ccccc21`, in [1], the IC50 was greater than 20 µM.
With `CCCCCCCC(=O)NNC(=O)c1c(O)c2ccccc2n(CC)c1=O`, in data set [1], the IC50 was greater than 20 µM.
As to `CCCCCCCC(=O)NNC(=O)c1c(O)nc2ccccc2c1O`, the IC50 in data set [1] was greater than 20 µM.
On to `Cn1c(=O)c(C(=O)NNC(=O)CCc2c[nH]c3ccccc23)c(O)c2ccccc21`, for which the IC50 in [1] was greater than 20 µM.
Consider `CC(=O)NNC(=O)c1c(O)c2ccccc2n(C)c1=O`, for which, in [1], the IC50 was greater than 20 µM.
Still for that read-out and setting: under `Cn1c(=O)c(C(=O)NNC(=O)c2ccccc2)c(O)c2ccccc21` stands greater than 20 µM.
With `CCCCCCCCCCCC(=O)NNC(=O)c1c(O)c2ccc(Cl)cc2n(CC)c1=O`, the inhibition result in data set [5] and in data set [6] was “Active” throughout.
